# Experimental data published in ChEMBL document CHEMBL4118192, “BET bromodomain ligands: Probing the WPF shelf to improve BRD4 bromodomain affinity and metabolic stability” (Bioorg Med Chem, 2018).
# What was measured:
# [1] = molecular target: Bromodomain-containing protein 9 (Homo sapiens) (UniProt Q9H8M2); test: Inhibition of human partial length BRD9 (R130 to V259 residues) expressed in bacterial expression system assessed as residual activity at 1 uM by BROMOscan assay relative to control
# HOP-62 = test: Growth inhibition of human HOP62 cells at 10 uM after 48 hrs by sulforhodamine B assay relative to control; format: functional; conditions: HOP-62, 48 h, read-out: GI
# Outline: (§1)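 NCI-60 single-dose screen at 10 μM for 48 h. Percent growth inhibition was measured by sulforhodamine B staining of cellular protein.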
# [2] = molecular target: Bromodomain-containing protein 2 (Homo sapiens) (UniProt P25440); test: Inhibition of human partial length BRD2 bromodomain 1 (K71 to N194 residues) expressed in bacterial expression system assessed as residual activity at 1 uM by BROMOscan assay relative to control
# Chain of Bromodomain-containing protein 2 (Homo sapiens) (P25440 whole entry, looked up, the tested form may be a part): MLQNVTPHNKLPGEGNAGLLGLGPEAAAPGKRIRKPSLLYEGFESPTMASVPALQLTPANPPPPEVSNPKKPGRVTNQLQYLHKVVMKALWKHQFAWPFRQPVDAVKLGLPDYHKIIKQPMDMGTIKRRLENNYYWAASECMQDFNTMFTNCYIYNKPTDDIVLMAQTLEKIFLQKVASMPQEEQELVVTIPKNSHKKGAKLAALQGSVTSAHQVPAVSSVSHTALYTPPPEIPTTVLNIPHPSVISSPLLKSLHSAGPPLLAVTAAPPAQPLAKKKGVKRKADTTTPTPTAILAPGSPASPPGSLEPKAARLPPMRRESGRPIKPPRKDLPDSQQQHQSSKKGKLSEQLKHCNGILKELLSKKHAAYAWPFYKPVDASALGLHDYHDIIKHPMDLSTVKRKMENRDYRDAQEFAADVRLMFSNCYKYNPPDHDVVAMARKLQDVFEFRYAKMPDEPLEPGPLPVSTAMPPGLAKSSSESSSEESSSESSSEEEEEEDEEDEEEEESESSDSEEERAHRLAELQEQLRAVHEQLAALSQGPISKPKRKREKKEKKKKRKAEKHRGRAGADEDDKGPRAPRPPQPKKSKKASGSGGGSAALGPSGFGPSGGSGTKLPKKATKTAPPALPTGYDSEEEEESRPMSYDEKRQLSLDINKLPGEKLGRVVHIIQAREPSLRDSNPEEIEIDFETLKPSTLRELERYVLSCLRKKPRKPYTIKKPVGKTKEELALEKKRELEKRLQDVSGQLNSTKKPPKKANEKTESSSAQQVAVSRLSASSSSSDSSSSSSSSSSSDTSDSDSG
# T47D [3] = test: Growth inhibition of human T47D cells after 48 hrs by sulforhodamine B assay; format: functional
# Outline: (§2)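 NCI-60 panel cells treated at five concentrations from 10 nM to 100 μM for 48 h. Read-out by sulforhodamine B protein stain. GI50 and total growth inhibition (TGI, if below 100 μM) taken from the concentration-response data.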
# BT-549 = test: Growth inhibition of human BT549 cells after 48 hrs by sulforhodamine B assay; format: functional; conditions: BT-549, 48 h
# Outline: (§3)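 NCI-60 panel screen. Cells were exposed for 48 h at five concentrations between 10 nM and 100 μM. Cellular protein was read by sulforhodamine B staining, and GI50 and total growth inhibition (TGI) concentrations were derived.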
# [4] = molecular target: Bromodomain-containing protein 3 (Homo sapiens) (UniProt Q15059); test: Inhibition of human partial length BRD3 bromodomain 1 (P24 to E144 residues) expressed in bacterial expression system assessed as residual activity at 1 uM by BROMOscan assay relative to control
# Malme-3M = test: Growth inhibition of human MALME-3M cells after 48 hrs by sulforhodamine B assay; format: functional; outline: as §3
# HT-29 = test: Growth inhibition of human HT-29 cells at 10 uM after 48 hrs by sulforhodamine B assay relative to control; format: functional; conditions: HT-29, 48 h, read-out: GI; outline: as §1
# [5] = molecular target: Bromodomain and WD repeat-containing protein 1 (Homo sapiens) (UniProt Q9NSI6); test: Inhibition of human partial length WDR9 bromodomain 2 (A1310 to E1430 residues) expressed in bacterial expression system assessed as residual activity at 1 uM by BROMOscan assay relative to control
# [6] = Intrinsic clearance in human liver microsomes at 3 uM; format: ADME, microsome; conditions: read-out: CLH
# [7] = molecular target: T1, Bromodomain-containing protein 4 (Homo sapiens, UniProt O60885); test: Inhibition of human partial length BRD4 bromodomain 2 (K333 to E460 residues) expressed in bacterial expression system assessed as residual activity at 1 uM by BROMOscan assay relative to control
# [8] = Apparent half life in human liver microsomes at 3 uM; format: ADME, microsome; conditions: read-out: t1/2(app)
# SR = test: Growth inhibition of human SR cells at 10 uM after 48 hrs by sulforhodamine B assay relative to control; format: functional; conditions: read-out: GI
# Outline: (§4)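 NCI-60 human cancer cell line screen, single dose of 10 μM for 48 h. Cellular protein content read by sulforhodamine B staining; growth inhibition expressed relative to untreated control.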
# T47D [9] = test: Growth inhibition of human T47D cells at 10 uM after 48 hrs by sulforhodamine B assay relative to control; format: functional; conditions: read-out: GI; outline: as §4
# COLO 205 = test: Growth inhibition of human COLO205 cells at 10 uM after 48 hrs by sulforhodamine B assay relative to control; format: functional; conditions: COLO 205, 48 h, read-out: GI; outline: as §1
# Peregrin (Homo sapiens) = Peregrin (Homo sapiens) (UniProt P55201); test: Inhibition of human partial length BRPF1 (E627 to G740 residues) expressed in bacterial expression system assessed as residual activity at 1 uM by BROMOscan assay relative to control
# Chain of Peregrin (Homo sapiens) (P55201 whole entry, the tested form may be a part): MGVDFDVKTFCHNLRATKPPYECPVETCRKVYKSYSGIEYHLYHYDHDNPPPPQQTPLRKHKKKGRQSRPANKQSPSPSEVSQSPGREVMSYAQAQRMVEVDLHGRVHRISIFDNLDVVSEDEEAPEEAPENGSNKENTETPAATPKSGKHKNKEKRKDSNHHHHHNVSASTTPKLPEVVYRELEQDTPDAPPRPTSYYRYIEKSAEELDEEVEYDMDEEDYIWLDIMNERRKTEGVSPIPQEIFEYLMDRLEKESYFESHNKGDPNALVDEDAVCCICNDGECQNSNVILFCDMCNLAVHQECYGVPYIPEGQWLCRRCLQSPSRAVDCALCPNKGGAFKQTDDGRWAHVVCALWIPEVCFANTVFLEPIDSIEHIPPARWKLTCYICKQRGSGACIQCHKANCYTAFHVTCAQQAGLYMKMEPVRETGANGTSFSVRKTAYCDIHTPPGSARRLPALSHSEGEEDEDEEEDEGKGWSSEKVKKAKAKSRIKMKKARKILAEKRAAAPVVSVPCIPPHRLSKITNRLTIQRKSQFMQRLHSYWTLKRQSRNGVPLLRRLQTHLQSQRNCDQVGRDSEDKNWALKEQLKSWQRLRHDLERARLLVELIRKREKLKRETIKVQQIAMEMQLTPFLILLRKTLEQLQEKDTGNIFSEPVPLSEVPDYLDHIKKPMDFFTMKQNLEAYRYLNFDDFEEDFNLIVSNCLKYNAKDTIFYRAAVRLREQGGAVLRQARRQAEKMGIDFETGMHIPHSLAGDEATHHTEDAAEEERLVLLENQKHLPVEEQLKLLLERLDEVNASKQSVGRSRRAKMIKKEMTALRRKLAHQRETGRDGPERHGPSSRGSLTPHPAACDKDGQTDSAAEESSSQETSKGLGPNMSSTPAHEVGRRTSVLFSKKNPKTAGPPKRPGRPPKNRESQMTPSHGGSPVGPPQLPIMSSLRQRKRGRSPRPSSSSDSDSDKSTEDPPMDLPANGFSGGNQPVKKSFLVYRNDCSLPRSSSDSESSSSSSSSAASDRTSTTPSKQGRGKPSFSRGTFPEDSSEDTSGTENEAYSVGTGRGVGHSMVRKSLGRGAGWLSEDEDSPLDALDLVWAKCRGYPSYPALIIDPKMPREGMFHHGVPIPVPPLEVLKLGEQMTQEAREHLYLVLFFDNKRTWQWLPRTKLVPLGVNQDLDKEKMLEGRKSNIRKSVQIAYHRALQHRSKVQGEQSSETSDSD
# [10] = molecular target: T1, Bromodomain-containing protein 4; test: Inhibition of human partial length BRD4 bromodomain 1 (N44 to E168 residues) expressed in bacterial expression system assessed as residual activity at 1 uM by BROMOscan assay relative to control
# HCC 2998 = test: Growth inhibition of human HCC2998 cells after 48 hrs by sulforhodamine B assay; format: functional; conditions: HCC 2998, 48 h; outline: as §3
# [11] = molecular target: Histone acetyltransferase KAT2B (Homo sapiens) (UniProt Q92831); test: Inhibition of human partial length PCAF (G715 to D831 residues) expressed in bacterial expression system assessed as residual activity at 1 uM by BROMOscan assay relative to control
# Chain of Histone acetyltransferase KAT2B (Homo sapiens) (Q92831 whole entry, looked up, the tested form may be a part): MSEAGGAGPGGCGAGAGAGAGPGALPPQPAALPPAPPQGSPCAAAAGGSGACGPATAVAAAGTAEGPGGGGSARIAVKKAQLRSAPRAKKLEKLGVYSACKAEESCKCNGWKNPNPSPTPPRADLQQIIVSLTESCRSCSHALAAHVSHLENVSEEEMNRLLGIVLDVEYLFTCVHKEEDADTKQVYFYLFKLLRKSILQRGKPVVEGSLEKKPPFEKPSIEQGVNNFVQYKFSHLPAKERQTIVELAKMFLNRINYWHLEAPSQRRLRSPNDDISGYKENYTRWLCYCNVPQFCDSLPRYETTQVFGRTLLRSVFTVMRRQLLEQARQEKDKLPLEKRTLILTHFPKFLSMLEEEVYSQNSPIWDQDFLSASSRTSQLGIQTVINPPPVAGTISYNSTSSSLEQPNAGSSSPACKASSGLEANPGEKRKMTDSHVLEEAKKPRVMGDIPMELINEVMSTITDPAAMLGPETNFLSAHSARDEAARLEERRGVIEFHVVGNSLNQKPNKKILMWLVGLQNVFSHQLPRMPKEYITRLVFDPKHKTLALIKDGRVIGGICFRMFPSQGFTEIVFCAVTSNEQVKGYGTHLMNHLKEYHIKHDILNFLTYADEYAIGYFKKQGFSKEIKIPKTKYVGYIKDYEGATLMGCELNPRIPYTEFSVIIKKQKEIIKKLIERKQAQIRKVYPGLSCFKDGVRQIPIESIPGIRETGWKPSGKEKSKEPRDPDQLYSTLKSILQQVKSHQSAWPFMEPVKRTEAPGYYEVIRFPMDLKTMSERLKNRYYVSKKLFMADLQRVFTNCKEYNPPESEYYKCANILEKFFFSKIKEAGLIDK
# [12] = molecular target: SWI/SNF-related matrix-associated actin-dependent regulator of chromatin subfamily A member 4 (Homo sapiens) (UniProt P51532); test: Inhibition of human partial length SMARCA4 (A1448 to S1575 residues) expressed in bacterial expression system assessed as residual activity at 1 uM by BROMOscan assay relative to control
# Chain of SWI/SNF-related matrix-associated actin-dependent regulator of chromatin subfamily A member 4 (Homo sapiens) (P51532 whole entry, the tested form may be a part): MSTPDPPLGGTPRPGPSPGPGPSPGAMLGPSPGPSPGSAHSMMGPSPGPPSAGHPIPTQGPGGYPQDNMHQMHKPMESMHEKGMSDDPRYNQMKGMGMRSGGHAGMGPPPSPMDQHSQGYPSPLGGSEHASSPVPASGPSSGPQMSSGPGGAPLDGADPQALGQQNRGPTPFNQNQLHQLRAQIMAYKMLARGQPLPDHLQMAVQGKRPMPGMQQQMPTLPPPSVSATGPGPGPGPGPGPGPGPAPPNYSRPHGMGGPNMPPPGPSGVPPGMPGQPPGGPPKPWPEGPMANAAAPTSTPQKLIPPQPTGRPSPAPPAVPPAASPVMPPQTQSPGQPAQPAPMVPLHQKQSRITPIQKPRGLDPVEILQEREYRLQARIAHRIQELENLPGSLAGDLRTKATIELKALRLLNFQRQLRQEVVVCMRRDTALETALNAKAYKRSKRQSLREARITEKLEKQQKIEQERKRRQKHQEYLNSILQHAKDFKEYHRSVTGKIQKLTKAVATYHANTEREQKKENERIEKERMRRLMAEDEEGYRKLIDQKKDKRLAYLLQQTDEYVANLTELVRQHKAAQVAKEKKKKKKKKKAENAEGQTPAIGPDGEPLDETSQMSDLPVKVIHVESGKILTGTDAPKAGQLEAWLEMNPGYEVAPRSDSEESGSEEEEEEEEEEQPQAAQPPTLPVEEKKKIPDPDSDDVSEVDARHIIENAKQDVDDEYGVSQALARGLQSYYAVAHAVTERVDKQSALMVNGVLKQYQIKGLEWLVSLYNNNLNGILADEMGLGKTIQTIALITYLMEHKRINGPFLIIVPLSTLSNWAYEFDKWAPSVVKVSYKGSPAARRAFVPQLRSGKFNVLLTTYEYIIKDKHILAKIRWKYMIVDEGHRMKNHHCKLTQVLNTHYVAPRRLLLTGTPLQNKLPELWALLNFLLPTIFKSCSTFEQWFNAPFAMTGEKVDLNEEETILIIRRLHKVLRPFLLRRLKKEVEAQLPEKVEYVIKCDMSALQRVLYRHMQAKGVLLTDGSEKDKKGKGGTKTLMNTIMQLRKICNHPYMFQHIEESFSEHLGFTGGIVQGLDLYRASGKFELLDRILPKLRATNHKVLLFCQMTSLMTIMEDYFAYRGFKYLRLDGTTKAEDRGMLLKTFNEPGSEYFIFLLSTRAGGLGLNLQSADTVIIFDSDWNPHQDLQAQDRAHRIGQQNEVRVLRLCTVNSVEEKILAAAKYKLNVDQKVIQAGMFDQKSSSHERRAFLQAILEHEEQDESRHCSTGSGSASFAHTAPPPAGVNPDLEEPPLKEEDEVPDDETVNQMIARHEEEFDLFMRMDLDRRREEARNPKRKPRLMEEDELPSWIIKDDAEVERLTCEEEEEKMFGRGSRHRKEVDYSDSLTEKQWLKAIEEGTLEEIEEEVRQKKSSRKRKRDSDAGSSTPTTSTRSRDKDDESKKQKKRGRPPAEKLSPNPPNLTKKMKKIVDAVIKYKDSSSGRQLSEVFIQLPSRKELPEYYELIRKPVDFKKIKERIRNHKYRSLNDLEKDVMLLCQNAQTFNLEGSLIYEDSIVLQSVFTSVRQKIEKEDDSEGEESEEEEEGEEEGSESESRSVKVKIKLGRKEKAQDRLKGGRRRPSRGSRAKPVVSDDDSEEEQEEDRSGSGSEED
# UO-31 = test: Growth inhibition of human UO31 cells after 48 hrs by sulforhodamine B assay; format: functional; conditions: UO-31, 48 h; outline: as §2
# [13] = molecular target: Bromodomain testis-specific protein (Homo sapiens) (UniProt Q58F21); test: Inhibition of human partial length BRDT bromodomain 1 (N21 to E137 residues) expressed in bacterial expression system assessed as residual activity at 1 uM by BROMOscan assay relative to control
# MDA-MB-231 = test: Growth inhibition of human MDA-MB-231 cells at 10 uM after 48 hrs by sulforhodamine B assay relative to control; format: functional; conditions: MDA-MB-231, 48 h, read-out: GI; outline: as §1
# [14] = molecular target: CREB-binding protein (Homo sapiens) (UniProt Q92793); test: Inhibition of human partial length CREBBP (R1081 to G1197 residues) expressed in bacterial expression system assessed as residual activity at 1 uM by BROMOscan assay relative to control
# UACC-62 = test: Growth inhibition of human UACC62 cells after 48 hrs by sulforhodamine B assay; format: functional; conditions: UACC-62, 48 h; outline: as §2
# U-251 = test: Growth inhibition of human U251 cells at 10 uM after 48 hrs by sulforhodamine B assay relative to control; format: functional; conditions: U-251, 48 h, read-out: GI; outline: as §4
# RXF 393 = test: Growth inhibition of human RXF393 cells at 10 uM after 48 hrs by sulforhodamine B assay relative to control; format: functional; conditions: RXF 393, 48 h, read-out: GI
# Outline: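 NCI-60 human cancer cell line screen, single-dose pass: cells exposed to 10 μM for 48 h. Cellular protein content read out by sulforhodamine B staining, and growth inhibition expressed relative to untreated control.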
# NCI-H23 = test: Growth inhibition of human NCI-H23 cells after 48 hrs by sulforhodamine B assay; format: functional; conditions: NCI-H23, 48 h
# Outline: (§5)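 NCI-60 panel follow-up: five concentrations from 10 nM to 100 μM, 48 h exposure. Growth read by sulforhodamine B protein staining. GI50 derived from the concentration-response, with the concentration for total growth inhibition (TGI) also recorded when below 100 μM.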
# PC-3 = test: Growth inhibition of human PC3 cells after 48 hrs by sulforhodamine B assay; format: functional; conditions: PC-3, 48 h; outline: as §5
# Chain of Bromodomain-containing protein 9 (Homo sapiens) (Q9H8M2 whole entry, the tested form may be a part): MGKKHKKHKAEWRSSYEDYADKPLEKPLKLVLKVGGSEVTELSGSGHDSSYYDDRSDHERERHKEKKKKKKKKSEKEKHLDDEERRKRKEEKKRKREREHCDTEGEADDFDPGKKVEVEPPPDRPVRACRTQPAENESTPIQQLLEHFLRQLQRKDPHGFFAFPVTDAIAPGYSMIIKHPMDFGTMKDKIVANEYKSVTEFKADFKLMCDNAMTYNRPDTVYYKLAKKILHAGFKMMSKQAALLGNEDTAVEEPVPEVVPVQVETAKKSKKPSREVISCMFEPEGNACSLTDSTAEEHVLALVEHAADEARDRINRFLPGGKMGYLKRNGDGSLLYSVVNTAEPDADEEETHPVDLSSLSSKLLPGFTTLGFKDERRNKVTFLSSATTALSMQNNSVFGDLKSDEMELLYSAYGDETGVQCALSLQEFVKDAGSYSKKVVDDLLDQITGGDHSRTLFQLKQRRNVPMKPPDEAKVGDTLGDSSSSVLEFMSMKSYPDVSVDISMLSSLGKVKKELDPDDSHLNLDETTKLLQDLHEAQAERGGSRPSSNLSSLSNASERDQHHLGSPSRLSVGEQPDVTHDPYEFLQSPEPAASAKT
structure (smiles),measurement,setting,value
Cc1noc(C)c1-c1cc(O)cc(C(O)c2ccccc2)c1 (stereo not drawn),Activity,[1],100%
same,inhibition of growth at 10 µM,HOP-62,52.8%
same,Activity,[2],1.4%
same,GI50,T47D [3],7.7 µM
same,GI50,BT-549,28.2 µM
same,Activity,[4],0.5%
same,GI50,Malme-3M,28.9 µM
same,inhibition of growth at 10 µM,HT-29,65.4%
same,Activity,[5],100%
same,microsomal CLint at 3 µM,[6],34.8 µL/min/mg
same,Activity,[7],0.2%
same,half-life at 3 µM,[8],39.8 min
same,inhibition of growth at 10 µM,SR,72.9%
same,inhibition of growth at 10 µM,T47D [9],52.9%
same,inhibition of growth at 10 µM,COLO 205,62.9%
same,Activity,Peregrin (Homo sapiens),100%
same,Activity,[10],3.7%
same,GI50,HCC 2998,8.55 µM
same,Activity,[11],93%
same,Activity,[12],100%
same,GI50,UO-31,4.58 µM
same,Activity,[13],8.8%
same,inhibition of growth at 10 µM,MDA-MB-231,37.6%
same,Activity,[14],43%
COc1ccccc1S(=O)(=O)Nc1ccc2c(c1)CN(C)C(=O)N2,GI50,UACC-62,0.7 µM
same,inhibition of growth at 10 µM,U-251,50%
same,inhibition of growth at 10 µM,HOP-62,55.7%
same,GI50,T47D [3],3.7 µM
same,GI50,BT-549,14.8 µM
same,inhibition of growth at 10 µM,HT-29,77.2%
same,inhibition of growth at 10 µM,RXF 393,26.7%
same,inhibition of growth at 10 µM,SR,64%
same,inhibition of growth at 10 µM,T47D [9],68.6%
same,inhibition of growth at 10 µM,COLO 205,61.6%
same,GI50,NCI-H23,8.5 µM
same,GI50,UO-31,1.1 µM
same,GI50,PC-3,28.2 µM
same,inhibition of growth at 10 µM,MDA-MB-231,45.3%
